Assay results published in publication PMC9893515 (Bioorganic chemistry, 2021).

These molecules were tested against T1, recombinant human TDP2 (Homo sapiens, UniProt O95551) (assay: Recombinant TDP2 assay).
T1 sequence (O95551 1-362): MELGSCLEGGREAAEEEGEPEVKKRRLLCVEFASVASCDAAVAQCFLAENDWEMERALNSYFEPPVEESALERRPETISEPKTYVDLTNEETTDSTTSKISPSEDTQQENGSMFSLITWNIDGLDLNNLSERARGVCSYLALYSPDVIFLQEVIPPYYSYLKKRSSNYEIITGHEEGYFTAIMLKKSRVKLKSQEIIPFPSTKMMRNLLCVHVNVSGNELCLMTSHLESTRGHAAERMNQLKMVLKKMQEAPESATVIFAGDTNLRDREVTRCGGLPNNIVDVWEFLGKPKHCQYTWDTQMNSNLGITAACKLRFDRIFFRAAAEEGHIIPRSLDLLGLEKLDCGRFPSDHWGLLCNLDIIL
Format: biochemical
Outline: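 Human recombinant TDP2 (25 pM) with 1 nM 18-mer 5'-phosphotyrosyl ssDNA, 3'-α32P-cordycepin-labelled. Reaction ran 15 min at room temperature in Tris-HCl pH 7.5, KCl, MgCl2, EDTA, DTT, BSA and Tween 20. Stopped with formamide loading buffer, then 16% denaturing PAGE and phosphorimaging densitometry of product. […] IC50 is 50% enzyme inhibition.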
In the case of CCOC(=O)c1c(C)oc2c1C(=O)c1ccccc1C2=O [Compound 11, Ethyl 2-methyl-4,9-dioxo-4,9-dihydronaphtho[2,3-b]furan-3-carboxylate], the IC50 is reported as greater than 111 µM.
CCOC(=O)c1c(C)oc2c1C(=O)c1cnccc1C2=O [Compound 12, Ethyl 2-methyl-4,9-dioxo-4,9-dihydrofuro[2,3-g]isoquinoline-3-carboxylate] gave an IC50 of 32 ± 3.2 µM.
In the case of CCOC(=O)c1c(C)oc2c1C(=O)c1ccncc1C2=O [Compound 13, Ethyl 2-methyl-4,9-dioxo-4,9-dihydrofuro[3,2-g]isoquinoline-3-carboxylate], the IC50 is reported as greater than 111 µM.
In the case of CCOC(=O)c1c(C)oc2c1C(=O)c1nccnc1C2=O [Compound 14, Ethyl 7-methyl-5,9-dioxo-5,9-dihydrofuro[2,3-g]quinoxaline-8-carboxylate], the IC50 is reported as 61 ± 43 µM.
CCOC(=O)c1c(C)oc2c1C(=O)c1nc3ccccc3cc1C2=O [Compound 16, Ethyl 2-methyl-4,11-dioxo-4,11-dihydrofuro[2,3-b]acridine-3-carboxylate] gave an IC50 greater than 111 µM.
Molecule CCOC(=O)c1c(C)oc2c1C(=O)c1nc(Cl)ccc1C2=O [Compound 19, Ethyl-6-chloro-2-methyl-4,9-dioxo-4,9-dihydrofuro[2,3-g]quinoline-3-carboxylate] has an IC50 of 94 ± 29 µM.
Molecule CCOC(=O)c1c(C)oc2c1C(=O)c1ccc(Cl)nc1C2=O [Compound 20, Ethyl-7-chloro-2-methyl-4,9-dioxo-4,9-dihydrofuro[3,2-g]quinoline-3-carboxylate] has an IC50 greater than 111 µM.
With CCOC(=O)c1c(C)oc2c1C(=O)c1nc(C)ccc1C2=O [Compound 21, Ethyl-2,6-dimethyl-4,9-dioxo-4,9-dihydrofuro[2,3-g]quinoline-3-carboxylate] the IC50 was 21 ± 5.5 µM.
For CCOC(=O)c1c(C)oc2c1C(=O)c1ccc(C)nc1C2=O [Compound 22, Ethyl-2,7-dimethyl-4,9-dioxo-4,9-dihydrofuro[3,2-g]quinoline-3-Carboxylate], the IC50 was greater than 111 µM.
For CCOC(=O)c1c(C)oc2c1C(=O)c1nc(N(C)C)ccc1C2=O [Compound 23, Ethyl-6-(dimethylamino)-2-methyl-4,9-dioxo-4,9-dihydrofuro[2,3-g]quinoline-3-carboxylate], the IC50 was 37 ± 7 µM.
Molecule CCOC(=O)c1c(C)oc2c1C(=O)c1nc(N3CCCCC3)ccc1C2=O [Compound 24, Ethyl-2-methyl-4,9-dioxo-6-(piperidin-1-yl)-4,9-dihydrofuro[2,3-g]quinoline-3-carboxylate] has an IC50 of 44 ± 2 µM.
For CCOC(=O)c1c(C)oc2c1C(=O)c1nc(N3CCN(C)CC3)ccc1C2=O [Compound 25, Ethyl-2-methyl-6-(4-methylpiperazin-1-yl)-4,9-dioxo-4,9-dihydrofuro[2,3-g]quinoline-3-carboxylate], the IC50 was greater than 111 µM.
Work on C#CCN(C)c1ccc2c(n1)C(=O)c1c(oc(C)c1C(=O)OCC)C2=O [Compound 26, Ethyl-2-methyl-6-(methyl(prop-2-yn-1-yl)amino)-4,9-dioxo-4,9-dihydrofuro[2,3-g]quinoline-3-carboxylate] yielded an IC50 greater than 111 µM.
CCOC(=O)c1c(C)oc2c1C(=O)c1nc(-c3ccc(OC)cc3)ccc1C2=O [Compound 27, Ethyl6-(4-methoxyphenyl)-2-methyl-4,9-dioxo-4,9-dihydrofuro[2,3-g]quinoline-3-carboxylate] gave an IC50 greater than 111 µM.
CCOC(=O)c1c(C)oc2c1C(=O)c1nc(-c3ccco3)ccc1C2=O [Compound 28, Ethyl-6-(furan-2-yl)-2-methyl-4,9-dioxo-4,9-dihydrofuro[2,3-g]quinoline-3-carboxylate] gave an IC50 greater than 111 µM.
With CCOC(=O)c1c(C)oc2c1C(=O)c1ccc(N(C)C)nc1C2=O [Compound 30, Ethyl-7-(dimethylamino)-2-methyl-4,9-dioxo-4,9-dihydrofuro[3,2-g]quinoline-3-carboxylate] the IC50 was greater than 111 µM.
In the case of CCOC(=O)c1c(C)oc2c1C(=O)c1ccc(N3CCCCC3)nc1C2=O [Compound 31, Ethyl-2-methyl-4,9-dioxo-7-(piperidin-1-yl)-4,9-dihydrofuro[3,2-g]quinoline-3-carboxylate], the IC50 is reported as greater than 111 µM.
In the case of CCOC(=O)c1c(C)oc2c1C(=O)c1ncc(C)cc1C2=O [Compound 33, Ethyl-2,7-dimethyl-4,9-dioxo-4,9-dihydrofuro[2,3-g]quinoline-3-carboxylate], the IC50 is reported as greater than 111 µM.
CCOC(=O)c1c(C)oc2c1C(=O)c1nccc(-c3ccccc3[N+](=O)[O-])c1C2=O [Compound 34, Ethyl-2-methyl-8-(2-nitrophenyl)-4,9-dioxo-4,9-dihydrofuro[2,3-g]quinoline-3-carboxylate] gave an IC50 greater than 111 µM.
CCOC(=O)c1ccnc2c1C(=O)c1oc(C)c(C(=O)OCC)c1C2=O [Compound 35, Diethyl-2-methyl-4,9-dioxo-4,9-dihydrofuro[2,3-g]quinoline-3,8-dicarboxylate] gave an IC50 of 69 ± 3.1 µM.
In the case of CCOC(=O)c1c(C)oc2c1C(=O)c1nccc(CC)c1C2=O [Compound 36, Ethyl-8-ethyl-2-methyl-4,9-dioxo-4,9-dihydrofuro[2,3-g]quinoline-3-carboxylate], the IC50 is reported as 28 ± 1.3 µM.
With CCOC(=O)c1c(C(C)C)oc2c1C(=O)c1ncccc1C2=O [Compound 39, Ethyl 2-isopropyl-4,9-dioxo-4,9-dihydrofuro[2,3-g]quinoline-3-carboxylate] the IC50 was 25 ± 7.7 µM.
With CCOC(=O)c1c(C(C)C)oc2c1C(=O)c1cccnc1C2=O [Compound 40, Ethyl 2-isopropyl-4,9-dioxo-4,9-dihydrofuro[3,2-g]quinoline-3-carboxylate] the IC50 was greater than 111 µM.
In the case of CCOC(=O)c1c(-c2ccccc2)oc2c1C(=O)c1ncccc1C2=O [Compound 41, Ethyl 4,9-dioxo-2-phenyl-4,9-dihydrofuro[2,3-g]quinoline-3-carboxylate], the IC50 is reported as 28 ± 6.4 µM.
CCOC(=O)c1c(-c2ccccc2)oc2c1C(=O)c1cccnc1C2=O [Compound 42, Ethyl 4,9-dioxo-2-phenyl-4,9-dihydrofuro[3,2-g]quinoline-3-carboxylate] gave an IC50 of 47 ± 24 µM.
CCOC(=O)c1c(CBr)oc2c1C(=O)c1ncccc1C2=O [Compound 43, Ethyl 2-(bromomethyl)-4,9-dioxo-4,9-dihydrofuro[2,3-g]quinoline-3-carboxylate] was tested, and the IC50 was 21 ± 5.5 µM.
CCOC(=O)c1c(C(Br)Br)oc2c1C(=O)c1ncccc1C2=O [Compound 44, Ethyl 2-(dibromomethyl)-4,9-dioxo-4,9-dihydrofuro[2,3-g]quinoline-3-carboxylate] gave an IC50 of 27 ± 2.5 µM.
CCOC(=O)c1c(CN2CCN(C(C)=O)CC2)oc2c1C(=O)c1ncccc1C2=O [Compound 45, Ethyl 2-((4-acetylpiperazin-1-yl)methyl)-4,9-dioxo-4,9-dihydrofuro[2,3-g]qui noline-3-carboxylate] gave an IC50 of 31 ± 4.2 µM.
With CCOC(=O)c1c(CN2CCOCC2)oc2c1C(=O)c1ncccc1C2=O [Compound 46, Ethyl 2-(morpholinomethyl)-4,9-dioxo-4,9-dihydrofuro[2,3-g]quinoline-3-ca rboxylate] the IC50 was 22 ± 6.4 µM.
In the case of CCOC(=O)c1c(CN2CCSCC2)oc2c1C(=O)c1ncccc1C2=O [Compound 47, Ethyl 4,9-dioxo-2-(thiomorpholinomethyl)-4,9-dihydrofuro[2,3-g]quinoline3-carboxylate], the IC50 is reported as 31 ± 6.4 µM.
In the case of CCOC(=O)c1c(C=O)oc2c1C(=O)c1ncccc1C2=O [Compound 49, Ethyl-2-formyl-4,9-dioxo-4,9-dihydrofuro[2,3-g]quinoline-3-carboxylate], the IC50 is reported as 5.2 ± 4.1 µM.
